Measured values taken from ChEMBL document CHEMBL3792330, “Designed Glycopeptidomimetics Disrupt Protein-Protein Interactions Mediating Amyloid β-Peptide Aggregation and Restore Neuroblastoma Cell Viability” (J Med Chem, 2016).
One block for each molecule: values may come before it. Active and inactive are the calls of the source. The calls are words filed in the database; no cut-off is given here.

Assays:
[1] = molecular target: T1, Islet amyloid polypeptide (Homo sapiens) (UniProt P10997); assay: Inhibition of human IAPP fibril formation assessed as decrease in final fluorescence intensity at compound/protein ratio of 10/1 by ThT fluorescence assay
T1 sequence (whole entry): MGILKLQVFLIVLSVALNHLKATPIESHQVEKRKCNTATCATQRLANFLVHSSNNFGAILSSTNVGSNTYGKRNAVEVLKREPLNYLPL

SH-SY5Y [2] = assay: Neuroprotective activity against amyloid beta (1 to 42)-induced toxicity in human SH-SY5Y cells assessed as reduction of cell death at 0.1 equiv after 24 hrs by MTS assay; type: functional; set-up: scale not given: the % may be the effect or the level left
Method in brief: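 SH-SY5Y cells seeded at 20 000/well in low-serum Optimem, 24 h at 37°C, 5% CO2. Aβ1-42 at 50 μM in sterile PBS pre-incubated 24 h at room temperature with 1, 5, 10 or 50 μM inhibitor, or without inhibitor. The mix was diluted 1:10 into Optimem (5 μM Aβ final) and added to cells in quadruplicate. After a further 24 h, viability was read by MTS. Assay run twice.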

[3] = molecular target: Amyloid-beta precursor protein (Homo sapiens) (UniProt P05067); assay: Inhibition of amyloid beta (1 to 42) (unknown origin) fibril formation assessed as decrease in fluorescence plateau at compound/protein ratio of 10/1 after 42 hrs by ThT fluorescence assay relative to control; conditions: concentration not given here
Method in brief: (§1)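 Aβ1-42 (1 mM in 1% ammonia, diluted in buffer) added to a final 10 μM into 40 μM ThT in 10 mM Tris-HCl, 100 mM NaCl pH 7.4, with compound at 100, 50, 10 or 1 μM (0.5% DMSO), at room temperature. Ex/em 440/485 nm read for 42 h, in duplicate or triplicate, 2–4 runs. t1/2 and plateau F expressed relative to Aβ alone.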

[4] = molecular target: Amyloid-beta precursor protein (Homo sapiens) (UniProt P05067); assay: Inhibition of amyloid beta (1 to 42) (unknown origin) fibril formation at compound/protein ratio of 10/1, 1/1, 0.1/1 […] by ThT fluorescence assay
[5] = molecular target: Amyloid-beta precursor protein (Homo sapiens) (UniProt P05067); assay: Inhibition of amyloid beta (1 to 42) (unknown origin) fibril formation assessed as extension of aggregation half life at compound/protein ratio of 10/1 after 42 hrs by ThT fluorescence assay relative to control; set-up: Activity: scale not given: the % may be the effect or the level left; method in brief: as §1
[6] = molecular target: T1, Islet amyloid polypeptide (Homo sapiens); assay: Inhibition of human IAPP fibril formation assessed as increase of aggregation half life at compound/protein ratio of 10/1 by ThT fluorescence assay
[7] = molecular target: Amyloid-beta precursor protein (Homo sapiens) (UniProt P05067); assay: Inhibition of amyloid beta (1 to 42) (unknown origin) fibril formation assessed as decrease in fluorescence plateau at compound/protein ratio of 0.1/1 after 42 hrs by ThT fluorescence assay relative to control; conditions: concentration not given here; method in brief: as §1
Plasma = assay: Metabolic stability in 10% human plasma assessed as drug degradation at 1 uM after 24 hrs by HPLC analysis; type: ADME, cell-free
Method in brief: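 Compounds taken from 40 μM DMSO stock to 1 μM in 10% human plasma/90% sterile PBS, held 24 h at 37 °C. Analysed by C18 HPLC with a 0–80% gradient (A: 0.1% TFA in water; B: 0.05% TFA in acetonitrile).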

[8] = molecular target: Amyloid-beta precursor protein (Homo sapiens) (UniProt P05067); assay: Inhibition of amyloid beta (1 to 42) (unknown origin) fibril formation assessed as decrease in fluorescence plateau at compound/protein ratio of 1/1 after 42 hrs by ThT fluorescence assay relative to control; method in brief: as §1
[9] = molecular target: Amyloid-beta precursor protein (Homo sapiens) (UniProt P05067); assay: Inhibition of amyloid beta (1 to 42) (unknown origin) aggregation assessed as appearance of less dense fiber at compound/protein ratio of 1/1 after 42 hrs by uranyl acetate staining-based transmission electron microscopy
Method in brief: (§2)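 Samples prepared as for ThT: Aβ1-42 at 10 μM in 10 mM Tris-HCl, 100 mM NaCl pH 7.4, with or without compound at 10 or 100 μM. After 42 h, adsorbed 2 min onto carbon grids and negatively stained 45 s with 2% uranyl acetate. Imaged by TEM at 80 kV.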

SH-SY5Y [10] = assay: Neuroprotective activity against amyloid beta (1 to 42)-induced membrane damage in human SH-SY5Y cells at 0.1 to 5 uM after 24 hrs by LDH assay; type: functional, cell-based
Method in brief: (§3)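 Aβ1-42 at 50 μM in sterile PBS pre-incubated 24 h at room temperature with 1, 5, 10 or 50 μM compound, then diluted 1:10 (5 μM Aβ final) onto SH-SY5Y cells. Cells seeded at 20 000/well in low-serum Optimem, 37 °C, 5% CO2, 24 h. Exposure a further 24 h in quadruplicate. MTS viability or LDH release read; assays repeated twice.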

[11] = molecular target: Amyloid-beta precursor protein (Homo sapiens) (UniProt P05067); assay: Inhibition of amyloid beta (1 to 42) (unknown origin) fibril formation assessed as extension of aggregation half life at compound/protein ratio of 1/1 after 42 hrs by ThT fluorescence assay relative to control; set-up: Activity: scale not given: the % may be the effect or the level left; method in brief: as §1
[12] = molecular target: Amyloid-beta precursor protein (Homo sapiens) (UniProt P05067); assay: Inhibition of amyloid beta (1 to 42) (unknown origin) fibril formation assessed as extension of aggregation half life at compound/protein ratio of 0.1/1 after 42 hrs by ThT fluorescence assay relative to control; method in brief: as §1
SH-SY5Y [13] = assay: Neuroprotective activity against amyloid beta (1 to 42)-induced toxicity in human SH-SY5Y cells assessed as cell viability at 0.25 to 5 uM after 24 hrs by MTS assay; type: functional, cell-based; method in brief: as §3
[14] = molecular target: Amyloid-beta precursor protein (Homo sapiens) (UniProt P05067); assay: Inhibition of amyloid beta (1 to 42) (unknown origin) aggregation assessed as scattered, short and scarce fiber formation at compound/protein ratio of 10/1 after 42 hrs by uranyl acetate staining-based transmission electron microscopy; method in brief: as §2
[15] = molecular target: Amyloid-beta precursor protein (Homo sapiens) (UniProt P05067); assay: Inhibition of amyloid beta (1 to 42) (unknown origin) aggregation assessed as appearance of glubular aggregation at compound/protein ratio of 1/1 after 42 hrs by transmission electron microscopy; method in brief: as §2
[16] = molecular target: Amyloid-beta precursor protein (Homo sapiens) (UniProt P05067); assay: Binding affinity to amyloid beta (1 to 42) (unknown origin) by SPR analysis
Method in brief: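 Aβ1-42 (0.05 μM in 10 mM sodium acetate pH 4.6) amine-coupled to an EDC/NHS-activated gold chip, then rinsed with 0.1% NH4OH to leave mainly monomer. Analytes in 150 mM PBS with 2% DMSO were injected at 12.5–200 μM for 1 min at 80 μL/min. DMSO solvent correction applied and the ethanolamine-blocked blank channel subtracted. Regeneration with 0.1% NH4OH.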

[17] = molecular target: Amyloid-beta precursor protein (Homo sapiens) (UniProt P05067); assay: Inhibition of amyloid beta (1 to 42) (unknown origin) aggregation after 42 hrs by uranyl acetate staining-based transmission electron microscopy; method in brief: as §2
[18] = molecular target: Amyloid-beta precursor protein (Homo sapiens) (UniProt P05067); assay: Inhibition of amyloid beta (1 to 42) (unknown origin) fibril formation after 42 hrs by ThT fluorescence assay; method in brief: as §1

Chain of Amyloid-beta precursor protein (Homo sapiens) (P05067 whole entry): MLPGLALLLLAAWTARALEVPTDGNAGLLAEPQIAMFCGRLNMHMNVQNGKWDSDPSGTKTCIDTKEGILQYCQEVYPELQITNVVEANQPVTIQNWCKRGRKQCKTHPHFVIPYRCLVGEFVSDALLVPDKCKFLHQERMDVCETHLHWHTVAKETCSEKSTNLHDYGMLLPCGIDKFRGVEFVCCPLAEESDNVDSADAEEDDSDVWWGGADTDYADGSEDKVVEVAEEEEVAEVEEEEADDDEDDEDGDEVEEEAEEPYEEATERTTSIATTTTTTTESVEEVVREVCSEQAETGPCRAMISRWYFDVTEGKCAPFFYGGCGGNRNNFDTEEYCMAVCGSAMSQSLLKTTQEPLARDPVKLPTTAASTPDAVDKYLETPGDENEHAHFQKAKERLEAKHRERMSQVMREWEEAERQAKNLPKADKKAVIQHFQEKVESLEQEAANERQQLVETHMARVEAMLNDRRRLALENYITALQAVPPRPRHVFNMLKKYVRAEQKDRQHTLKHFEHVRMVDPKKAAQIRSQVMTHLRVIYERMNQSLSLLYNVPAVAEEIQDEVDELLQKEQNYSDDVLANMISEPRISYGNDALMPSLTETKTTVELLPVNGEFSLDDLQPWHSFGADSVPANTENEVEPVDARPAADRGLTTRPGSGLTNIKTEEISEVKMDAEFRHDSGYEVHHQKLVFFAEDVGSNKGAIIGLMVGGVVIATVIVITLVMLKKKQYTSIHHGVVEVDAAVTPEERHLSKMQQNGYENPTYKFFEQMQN

Compound: COc1ccc(NC(C)=O)cc1C(=O)NNC(=O)[C@H](CCCCN)NC(=O)CCOC[C@H]1OC(OCCCNC(=O)[C@@H](NC(=O)[C@H](C)N)C(C)C)[C@H](O)[C@@H](O)[C@@H]1O (mixture of isomers)
inhibition [1]: inactive
Activity (SH-SY5Y [2]): 75%
inhibition [3]: 87%
inhibition [4]: Active
inhibition [5]: Active
inhibition [6]: inactive
inhibition [7]: 23%
Stability (Plasma): Stable
inhibition ([8]; concentration not given here): 29%
inhibition [9]: Active
Activity (SH-SY5Y [10]): Active
Activity [11]: 148%
inhibition [12]: inactive
Activity (SH-SY5Y [13]): Active
inhibition [14]: Active
inhibition [15]: Active
Activity [16]: Dose-dependent effect

Compound: COc1ccc(NC(C)=O)cc1C(=O)NNC(=O)[C@@H](NC(=O)CCOC[C@H]1OC(OCCCNC(=O)[C@@H](NC(=O)[C@H](C)N)C(C)C)[C@H](O)[C@@H](O)[C@@H]1O)C(C)C (mixture of isomers)
inhibition [3]: 31%
Activity [5]: 325%
inhibition [8]: inactive
Activity [11]: 155%

Second part, the molecule after the results:

inhibition [17]: inactive
inhibition [18]: inactive
Compound: COc1ccc(NC(C)=O)cc1C(=O)NNC(=O)[C@@H](NC(=O)CCOC[C@H]1OC(OCCCNC(=O)[C@@H](NC(=O)[C@H](C)N)C(C)C)[C@H](OCc2ccccc2)[C@@H](OCc2ccccc2)[C@@H]1OCc1ccccc1)C(C)C (mixture of isomers)

inhibition [17]: inactive
inhibition [18]: inactive
Compound: COc1ccc(NC(C)=O)cc1C(=O)NNC(=O)[C@H](CCCCNC(=O)OCc1ccccc1)NC(=O)CCOC[C@H]1OC(OCCCNC(=O)[C@@H](NC(=O)[C@H](C)N)C(C)C)[C@H](OCc2ccccc2)[C@@H](OCc2ccccc2)[C@@H]1OCc1ccccc1 (mixture of isomers)

inhibition [17]: inactive
inhibition [18]: inactive
Compound: COc1ccc(NC(C)=O)cc1C(=O)NNC(=O)[C@H](CCCCNC(=O)OCc1ccccc1)NC(=O)CCOC[C@H]1OC(OCCCNC(=O)[C@@H](NC(=O)[C@H](C)NC(=O)OC(C)(C)C)C(C)C)[C@H](OCc2ccccc2)[C@@H](OCc2ccccc2)[C@@H]1OCc1ccccc1 (mixture of isomers)
